High-throughput results: PubChem, The Scripps Research Institute Molecular Screening Center
PAD4 inh = blocks human protein arginine deiminase 4; AID 485272; 0.41% of 330,000 active; recombinant PAD4, RCA probe fluorescence polarization; inhibition, % at 6.36 µM;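 active means percent inhibition above a cutoff equal to the mean of all tested compounds plus 3 SD, cut at about 15% in these data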;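 further: 0% = PAD4 with RCA probe and DMSO and 100% = probe without PAD4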
Fam108B inh = blocks mouse Fam108B hydrolase in RBBP9 counter-screen; 0.33% of 300,000 active; inhibition, % at 9.51 µM; recombinant Fam108B, FP-Rh probe fluorescence polarization;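 active means inhibition above the screen mean inhibition plus 3 SD, computed separately per campaign, cut at about 18% in these data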;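 further: inhibitors lower polarization as less probe binds the enzyme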
LYPLA2 counter = LYPLA2 (human) inhibition in PME1 counter-screen. recombinant LYPLA2, FP-Rh probe fluorescence polarization. inhibition, % at 5.9 µM. 0.38% of 320,000 active;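 active means inhibition above the screen-wide mean plus 3 SD, limit set per campaign, cut at about 26% in these data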;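 further: 0% = LYPLA2 with DMSO and 100% = wells lacking LYPLA2 enzyme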
Target sequence (O95372 whole entry, looked up): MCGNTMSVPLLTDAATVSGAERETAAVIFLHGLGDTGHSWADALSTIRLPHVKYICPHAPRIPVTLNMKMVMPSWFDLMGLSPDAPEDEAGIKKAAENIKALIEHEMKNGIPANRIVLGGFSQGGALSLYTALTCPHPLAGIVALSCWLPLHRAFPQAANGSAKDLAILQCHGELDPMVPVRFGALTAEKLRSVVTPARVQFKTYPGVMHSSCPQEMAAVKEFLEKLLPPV
PME-1 primary = blocks human protein phosphatase methylesterase 1; recombinant PME-1, FP-Rh probe fluorescence polarization; inhibition, % at 5.9 µM; AID 2130; Q9Y570; 0.53% of 320,000 active;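 active means inhibition above the campaign mean of all compounds plus 3 SD, cut at about 26% in these data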;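 further: competitive labeling of PME-1 active site by serine hydrolase directed probe; 0% = PME-1 with DMSO and 100% = wells lacking PME-1 enzyme; inhibitors block probe labeling so polarization falls and inhibition rises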
RBBP9 inhibitor = inhibitors of human serine hydrolase RBBP9. O75884. 0.2% of 220,000 active. inhibition, % at 7.94 µM. AID 1515. recombinant RBBP9, FP-Rh probe fluorescence polarization;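 active means inhibition above the campaign mean of all tested compounds plus 3 SD, cut at about 14% in these data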;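 further: plate controls were DMSO wells with RBBP9 for no effect and wells lacking RBBP9 protein for full effect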
Target sequence (O75884 whole entry, looked up): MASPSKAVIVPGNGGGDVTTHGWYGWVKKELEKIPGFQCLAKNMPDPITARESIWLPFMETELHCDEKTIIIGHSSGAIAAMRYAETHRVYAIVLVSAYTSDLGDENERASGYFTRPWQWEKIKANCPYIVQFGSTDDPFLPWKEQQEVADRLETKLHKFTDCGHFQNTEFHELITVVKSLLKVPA
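Measured by – fluorescence polarization · Test system – RBBP9 protein · Input – 2.5 µM RBBP9 dispensing solution, before mixing · Measure – percent inhibition from mP, scaled between DMSO and no-protein wells · Benchmarks – DMSO-treated enzyme wells and wells lacking RBBP9 · Times – preincubation 30 min plus labeling 45 min at 25 °C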
LYPLA1 inh = blocks human lysophospholipase 1, a PME1 counter-screen | O75608 | recombinant LYPLA1, FP-Rh probe fluorescence polarization | inhibition, % at 5.9 µM | 0.16% of 320,000 active | AID 2174;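 active means inhibition above the mean of all tested compounds plus 3 SD, set per campaign, cut at about 14% in these data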;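 further: inhibitors block serine hydrolase probe labeling of LYPLA1 so polarization falls; 0% = enzyme with DMSO and 100% = wells lacking LYPLA1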
Target sequence (O75608 whole entry, looked up): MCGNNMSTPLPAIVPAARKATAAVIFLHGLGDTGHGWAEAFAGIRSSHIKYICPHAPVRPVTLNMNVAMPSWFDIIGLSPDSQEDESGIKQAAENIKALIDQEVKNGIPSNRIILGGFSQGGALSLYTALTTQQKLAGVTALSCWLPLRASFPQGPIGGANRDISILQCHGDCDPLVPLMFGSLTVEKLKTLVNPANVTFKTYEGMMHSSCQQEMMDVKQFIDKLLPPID
LYPLA1 conf = counter-screen for PME1 inhibitors: confirmation of human LYPLA1 inhibitors; shares compounds with LYPLA1 inh; recombinant LYPLA1, FP-Rh probe fluorescence polarization; inhibition, % at 5.9 µM; 69% of 480 active;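 active means mean inhibition across replicates above the hit cutoff set in the primary screen, cut at about 15% in these data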;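 further: loss of FP-Rh probe labeling of LYPLA1 seen as lower polarization; 0% = LYPLA1 with DMSO and 100% = wells lacking LYPLA1 enzyme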
LYPLA2 confirm = counter-screen for PME1 inhibitors: confirmation of human LYPLA2 inhibitors. recombinant LYPLA2, FP-Rh probe fluorescence polarization. AID 2232. shares compounds with LYPLA2 counter. inhibition, % at 5.9 µM. 72% of 1,100 active;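 active means mean inhibition across replicates above the hit cutoff set in the primary screen, cut at about 26% in these data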;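 further: blocked labeling of the enzyme by serine hydrolase FP-Rh probe lowers polarization; 0% = enzyme with DMSO and 100% = wells lacking LYPLA2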
* marks the source's active call; other numbers are inactive results; nt = not tested or not shown. Compounds with a hit are over-represented: about 1.3% of the library has one in this group of screens.

SMILES | PAD4 inh | Fam108B inh | LYPLA2 counter | PME-1 primary | RBBP9 inhibitor | LYPLA1 inh | LYPLA1 conf | LYPLA2 confirm
Cc1ccc(C(=O)COC(=O)c2ccc3c(c2)C(=O)N(c2cccc4ncccc24)C3=O)cc1C | 4 | -4 | 30* | -12 | 10 | -3 | nt | 36*
O=C(c1ccc2n[nH]nc2c1)N1CCN(c2ccc(C(F)(F)F)cn2)CC1 | -6 | nt | 62* | 0 | nt | 67* | 58* | 70*
COc1ccc(C(CNC(=O)C2CC(=O)N(Cc3ccccc3)C2)N2CCOCC2)cc1 (stereo not drawn) | -2 | nt | 2 | 3 | nt | 2 | nt | nt
O=C(CCCCn1c(=O)[nH]c2ccccc2c1=O)N1CCN(c2cccc(C(F)(F)F)c2)CC1 | 4 | 2 | 83* | -1 | 2 | 20* | 22* | 73*
O=[N+]([O-])c1cc(-c2nnc(N3CCOCC3)c3ccccc23)ccc1N1CCOCC1 | -5 | -7 | -1 | 5 | -8 | 1 | nt | nt
COc1ccc(CCNC(=O)CN(CCc2ccccc2)S(C)(=O)=O)cc1OC | 2 | -3 | 2 | 0 | -9 | 22* | 3 | nt
NC(=S)Nc1cccc(F)c1 | -5 | -1 | 1 | 7 | -11 | -3 | nt | nt
COc1cc(/C=N\NC(=O)c2ccc(Cn3cc(Br)c([N+](=O)[O-])n3)o2)cc(OC)c1O | 2 | 13 | -2 | 7 | -2 | 16* | 10 | nt
O=C(Oc1ccc(C(=S)N2CCCCC2)cc1)c1ccccc1 | 6 | -2 | 7 | -1 | 2 | 2 | nt | nt
CCCCCCCCC[n+]1cccc2c3ccccc3ccc21 | 6 | 3 | 19 | -8 | 1 | 0 | nt | nt
O=C(c1ccccn1)N1CCN(c2ccc(C(F)(F)F)cn2)CC1 | -2 | 3 | 3 | -3 | 8 | 0 | nt | nt
Cc1cc(NC(=O)C2CC(=O)N(c3ccc(F)cc3)C2)no1 (stereo not drawn) | 4 | 1 | 0 | -3 | nt | -3 | nt | nt
COc1ccc2c(c1OC)C(=O)N(c1cccc(NC(C)=O)c1)C2 | 2 | 4 | 5 | -4 | nt | 1 | nt | nt
COc1ccc(C(C(=O)NC(C)(C)C)N(C(=O)CCC(=O)Nc2cc(C)on2)c2cc(C)cc(C)c2)cc1 (stereo not drawn) | -3 | -3 | 3 | 2 | nt | 2 | nt | nt
C=C(C)CCC(C)N1CCC(n2nccc2NC(=O)CCCc2ccccc2)CC1 (stereo not drawn) | -7 | 1 | 4 | -8 | nt | 2 | nt | nt
O=C(CN1CCN(c2ccccn2)CC1)Nc1cc(C(F)(F)F)ccc1Cl | -5 | 7 | -5 | 10 | -8 | 54* | 55* | nt
Cc1ccc(S(C)(=O)=O)cc1C(=O)OCC(=O)N(Cc1ccccc1)Cc1ccccc1 | -1 | nt | 0 | 6 | nt | 1 | nt | nt
COC(=O)C1=C(COc2ccccc2)NC(=O)NC1c1ccc(Br)cc1 (stereo not drawn) | 4 | 3 | -4 | 3 | -7 | -1 | nt | nt
COc1ccc(CC(C)N2CCN(Cc3ccccc3)CC2)cc1OC (stereo not drawn) | 2 | -5 | 28* | -2 | nt | 25* | 5 | -4
CCN(CC)S(=O)(=O)c1cccc(NC(=O)COC(=O)C2CC3C=CC2C3)c1 (stereo not drawn) | 4 | 11 | 13 | 1 | -7 | 30* | 28* | nt
CC(=O)c1ccc(N2CCN(C(=O)c3ccc(C(=O)c4ccccc4)cc3)CC2)cc1 | 1 | nt | 55* | 1 | nt | 21* | 36* | 65*
OCCN(CCO)c1ccc(C(c2ccccc2Cl)c2ccc(N(CCO)CCO)cc2Cl)c(Cl)c1 | 8 | 14 | 14 | 15 | 4 | 15* | 17* | nt
CCc1ccc2c(c1)c(N=NC1=NC(=O)CS1)c(O)n2CC | -1 | 6 | -1 | 5 | -1 | -1 | nt | nt
COc1ccc(/C=C2/SC(=S)N(CCCC(=O)Nc3ccccc3C(=O)O)C2=O)cc1 | -2 | 2 | 22 | -3 | nt | 20* | 19* | nt
Cc1nc(S/C(=C/c2ccc(-c3ccc(Cl)cc3)o2)C(=O)O)n[nH]1 | -2 | 10 | 3 | 19 | -1 | 20* | 19* | nt
SMILES | PAD4 inh | Fam108B inh | LYPLA2 counter | PME-1 primary | RBBP9 inhibitor | LYPLA1 inh | LYPLA1 conf | LYPLA2 confirm
Cc1ccc(-c2noc(C3CCCN(C(=O)c4ccc(C(C)(C)C)cc4)C3)n2)o1 (stereo not drawn) | 1 | -1 | 36* | -2 | nt | 20* | 23* | 37*
Cc1ccc(CN2CCN(/N=C/C=C/c3ccccc3[N+](=O)[O-])CC2)cc1 | -3 | 4 | 71* | -4 | 2 | 33* | 53* | 77*
NC(=O)c1c(/N=C/c2cccnc2)sc2c1CCCC2 | 0 | 0 | -1 | -4 | -4 | -1 | nt | nt
O=C(O)c1ccccc1NCc1ccco1 | 4 | 2 | -3 | -3 | -8 | -3 | nt | nt
Cc1ccc(C)c(C(=O)CCC(=O)N2CCN(c3cccc(C(F)(F)F)c3)CC2)c1 | -1 | nt | 57* | 5 | nt | 37* | 44* | 64*
Cc1nc2ccccc2n(CC(=O)Nc2cc(Cl)cc(Cl)c2)c1=O | -6 | 0 | 32* | -4 | -6 | -2 | nt | 42*
Cc1ccc(NC(=O)COc2ccc(/C=C3/SC(=Nc4ccccc4)N(Cc4cccnc4)C3=O)cc2)cc1 | -3 | -11 | 0 | 0 | -2 | 68* | -1 | nt
COC(=O)c1sc2cc(C(F)(F)F)cnc2c1-c1ccccc1 | -2 | 6 | 12 | -4 | 0 | 17* | 21* | nt
NC(=O)c1c(NC(=O)COC(=O)c2ccc(O)c(Cl)c2)sc2c1CCCC2 | -13 | nt | nt | nt | nt | nt | nt | nt
C=CCSc1nc(N)c(C#N)c(-c2ccccc2)c1C#N | -2 | 1 | 8 | -7 | -9 | 14* | 12 | nt
CCC(C)Nc1nc(CN2CCOCC2)nc2sc3c(c12)CCC3 (stereo not drawn) | -2 | 6 | 0 | 3 | -8 | 2 | nt | nt
COc1cc(C(=O)NCc2nnc(SCC(=O)N3CCc4ccccc43)o2)cc(OC)c1OC | 5 | 2 | -2 | -1 | -8 | 1 | nt | nt
Cc1cc(C(=O)COc2cccc3cccnc23)c(C)n1C | -7 | 8 | 29* | 18 | 3 | 21* | 6 | 7
CCOC(=O)c1c(C)[nH]c(C(=O)OCC(=O)Nc2sc(C(=O)N(C)C)c(C)c2C(=O)OCC)c1C | -3 | -1 | 6 | 5 | nt | 47* | 74* | nt
COc1ccc(CNC(=O)Cn2ccc3cc(S(=O)(=O)N4CCCC4)ccc32)cc1OC | 2 | 3 | 13 | 8 | nt | 24* | 3 | nt
